According to ChEMBL document CHEMBL4002610, “Design, synthesis and biological activity evaluation of novel 2,6-difluorobenzamide derivatives through FtsZ inhibition” (2017):
In brackets after ≈: the same amount, converted by molar mass.

How the values were obtained:
[1] = target: T1, Cell division protein FtsZ (Staphylococcus aureus) (UniProt P0A031); assay: Inhibition of FtsZ in Staphylococcus aureus ATCC 25923 assessed as decrease in cell division by measuring lowest compound concentration at which bacterial ballooning is observed after 5 hrs by phase-contrast light microscopy
T1 sequence (whole entry): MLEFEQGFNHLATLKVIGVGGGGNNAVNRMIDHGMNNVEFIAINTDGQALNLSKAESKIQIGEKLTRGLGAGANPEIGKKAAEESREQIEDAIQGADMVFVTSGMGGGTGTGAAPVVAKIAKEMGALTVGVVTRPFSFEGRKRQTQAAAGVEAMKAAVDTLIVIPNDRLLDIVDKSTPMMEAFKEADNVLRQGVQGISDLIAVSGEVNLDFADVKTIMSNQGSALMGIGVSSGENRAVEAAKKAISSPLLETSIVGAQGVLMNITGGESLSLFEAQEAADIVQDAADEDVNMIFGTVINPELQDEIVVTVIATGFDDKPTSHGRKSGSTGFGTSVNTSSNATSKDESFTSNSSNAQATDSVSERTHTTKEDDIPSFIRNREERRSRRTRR
Method in brief: (§1)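 Cell division inhibition scored by cell morphology under phase-contrast light microscopy. B. subtilis ATCC9372, E. coli ATCC25922 and S. aureus ATCC25923 were exposed to compound. The lowest concentration giving filamentation (B. subtilis, E. coli) or ballooning (S. aureus) was recorded as the cell division inhibitory concentration.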

Staphylococcus aureus [2] = assay: Antibacterial activity against penicillin-resistant Staphylococcus aureus clinical isolate after 24 hrs by broth microdilution method; format: functional
Staphylococcus aureus [3] = assay: Antibacterial activity against Staphylococcus aureus ATCC 29213 after 24 hrs by broth microdilution method; format: functional; details: ATCC 29213, 24 h
Method in brief: (§2)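 MIC by standard broth microdilution per NCCLS guidance. Strain panel: B. subtilis ATCC9372 and S. aureus ATCC25923 as standard susceptible strains, S. aureus ATCC29213 as […], S. pyogenes PS as penicillin-susceptible, S. pneumoniae ATCC49619 as standard susceptible, alongside Gram-negative strains.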

[4] = tested on: Escherichia coli ATCC 25922; assay: Inhibition of FtsZ in Escherichia coli ATCC 25922 assessed as decrease in cell division by measuring lowest compound concentration at which bacterial filamentation is observed after 5 hrs by phase-contrast light microscopy; method in brief: as §1
Bacillus subtilis [5] = assay: Inhibition of FtsZ in Bacillus subtilis ATCC 9372 assessed as decrease in cell division by measuring lowest compound concentration at which bacterial filamentation is observed after 5 hrs by phase-contrast light microscopy; method in brief: as §1
Escherichia coli = assay: Antibacterial activity against Escherichia coli ATCC 25922 after 24 hrs by broth microdilution method; format: functional; details: ATCC 25922, 24 h; method in brief: as §2
Streptococcus pyogenes = assay: Antibacterial activity against penicillin-susceptible Streptococcus pyogenes after 24 hrs by broth microdilution method; format: functional; method in brief: as §2
Streptococcus pneumoniae = assay: Antibacterial activity against Streptococcus pneumoniae ATCC 49619 after 24 hrs by broth microdilution method; format: functional; details: ATCC 49619, 24 h; method in brief: as §2
Staphylococcus aureus [6] = assay: Antibacterial activity against Staphylococcus aureus ATCC 25923 after 24 hrs by broth microdilution method; format: functional; details: ATCC 25923, 24 h; method in brief: as §2
Bacillus subtilis [7] = assay: Antibacterial activity against Bacillus subtilis ATCC 9372 after 24 hrs by broth microdilution method; format: functional; details: ATCC 9372, 24 h; method in brief: as §2
Pseudomonas aeruginosa = assay: Antibacterial activity against Pseudomonas aeruginosa ATCC 27853 after 24 hrs by broth microdilution method; format: functional; details: ATCC 27853, 24 h; method in brief: as §2

Structure (SMILES)	INH [1] [µg/mL]	MIC (Staphylococcus aureus [2]) [µg/mL]	MIC (Staphylococcus aureus [3]) [µg/mL]	INH [4] [µg/mL]	INH (Bacillus subtilis [5]) [µg/mL]	MIC (Escherichia coli) [µg/mL]	MIC (Streptococcus pyogenes) [µg/mL]	MIC (Streptococcus pneumoniae) [µg/mL]	MIC (Staphylococcus aureus [6]) [µg/mL]	MIC (Bacillus subtilis [7]) [µg/mL]	MIC (Pseudomonas aeruginosa) [µg/mL]
CC(C)COc1ccc(F)c(C(N)=O)c1F	16	64 (≈ 279 µM)	128 (≈ 558 µM)	64	32	256 (≈ 1120 µM)	> 128	128 (≈ 558 µM)	32 (≈ 140 µM)	64 (≈ 279 µM)	128 (≈ 558 µM)
NC(=O)c1c(F)ccc(OCCBr)c1F	16	32 (≈ 114 µM)	64 (≈ 229 µM)	32	2	128 (≈ 457 µM)	64 (≈ 229 µM)	> 128	16 (≈ 57.1 µM)	16 (≈ 57.1 µM)	128 (≈ 457 µM)
NC(=O)c1c(F)ccc(OC2CCCC2)c1F	256	512 (≈ 2120 µM)	256 (≈ 1060 µM)	64	256	128 (≈ 531 µM)	> 128	128 (≈ 531 µM)	256 (≈ 1060 µM)	512 (≈ 2120 µM)	128 (≈ 531 µM)
NC(=O)c1c(F)ccc(OCCn2cnc3cc([N+](=O)[O-])ccc32)c1F	256	1020 (≈ 2830 µM)	512 (≈ 1410 µM)	128	32	256 (≈ 707 µM)	512 (≈ 1410 µM)	256 (≈ 707 µM)	256 (≈ 707 µM)	64 (≈ 177 µM)	512 (≈ 1410 µM)
NC(=O)c1c(F)ccc(OCCCCl)c1F	32	32 (≈ 128 µM)	32 (≈ 128 µM)	64	16	128 (≈ 513 µM)	128 (≈ 513 µM)	> 128	16 (≈ 64.1 µM)	32 (≈ 128 µM)	128 (≈ 513 µM)
NC(=O)c1c(F)ccc(OCCCCBr)c1F	4	8 (≈ 26 µM)	32 (≈ 104 µM)	64	1	128 (≈ 415 µM)	128 (≈ 415 µM)	> 128	4 (≈ 13 µM)	4 (≈ 13 µM)	128 (≈ 415 µM)
NC(=O)c1c(F)ccc(OCCCCCCl)c1F	16	16 (≈ 57.6 µM)	32 (≈ 115 µM)	64	2	128 (≈ 461 µM)	64 (≈ 230 µM)	128 (≈ 461 µM)	16 (≈ 57.6 µM)	4 (≈ 14.4 µM)	128 (≈ 461 µM)
NC(=O)c1c(F)ccc(OCCCCCBr)c1F	4	16 (≈ 49.7 µM)	16 (≈ 49.7 µM)	64	2	256 (≈ 795 µM)	128 (≈ 397 µM)	128 (≈ 397 µM)	8 (≈ 24.8 µM)	16 (≈ 49.7 µM)	256 (≈ 795 µM)
NC(=O)c1c(F)ccc(OCCCCCCn2cnc3ccccc32)c1F	128	1020 (≈ 2740 µM)	256 (≈ 686 µM)	256	128	512 (≈ 1370 µM)	512 (≈ 1370 µM)	256 (≈ 686 µM)	512 (≈ 1370 µM)	256 (≈ 686 µM)	512 (≈ 1370 µM)
CC(C)CCOc1ccc(F)c(C(N)=O)c1F	4	16 (≈ 65.8 µM)	16 (≈ 65.8 µM)	64	4	128 (≈ 526 µM)	> 128	128 (≈ 526 µM)	64 (≈ 263 µM)	8 (≈ 32.9 µM)	128 (≈ 526 µM)
CCOCCC(=O)COc1ccc(F)c(C(N)=O)c1F	128	256 (≈ 891 µM)	128 (≈ 446 µM)	64	32	256 (≈ 891 µM)	> 128	128 (≈ 446 µM)	64 (≈ 223 µM)	64 (≈ 223 µM)	128 (≈ 446 µM)
NC(=O)c1c(F)ccc(OCCCBr)c1F	16	32 (≈ 109 µM)	32 (≈ 109 µM)	64	16	128 (≈ 435 µM)	64 (≈ 218 µM)	> 128	16 (≈ 54.4 µM)	32 (≈ 109 µM)	128 (≈ 435 µM)
NC(=O)c1c(F)ccc(OCCCCCl)c1F	4	8 (≈ 30.3 µM)	8 (≈ 30.3 µM)	64	2	128 (≈ 485 µM)	64 (≈ 243 µM)	128 (≈ 485 µM)	8 (≈ 30.3 µM)	4 (≈ 15.2 µM)	128 (≈ 485 µM)
